According to ChEMBL document CHEMBL3856258, “Phosphonate-based irreversible inhibitors of human γ-glutamyl transpeptidase (GGT). GGsTop is a non-toxic and highly selective inhibitor with critical electrostatic interaction with an active-site residue Lys562 for enhanced inhibitory activity” (Bioorg Med Chem, 2016):

How the values were obtained:
[1] = Cytotoxicity against CHL cells assessed as growth rate at 1320 ug/ml after 24 hrs in absence of S9 fraction by MTT assay relative to control; assay type: toxicity, cell-based, Cricetulus griseus; conditions: chinese hamster, read-out: Activity
[2] = test system: Salmonella typhimurium; test: Genotoxicity in Salmonella typhimurium TA1537 assessed as number of revertant colonies per plate at 5000 ug/plate after 20 mins in presence of S9 fraction by Ames test (reference value: 15); assay type: toxicity, organism-based; conditions: salmonella enterica subsp. enterica serovar typhimurium
[3] = Cytotoxicity against human CCD-1059SK cells assessed as morphological change up to 1 mM after 24 hrs by inverted microscopic analysis; assay type: toxicity, cell-based
Method in brief: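 Human skin fibroblasts (CCD-1059SK), passages 10–20, grown in DMEM with 10% FBS and antibiotics at 37 °C under 5% CO2. Plated at 3 × 10^4 cells/mL on chamber slides and pre-incubated 24 h. Then exposed 24 h to 0, 5, 10, 20, 50 or 1000 µM in DMEM (from aqueous solution); water-only control. Morphology checked by inverted microscopy.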

[4] = test system: Glutathione hydrolase 1 proenzyme (Homo sapiens), P19440 [K562S]; test: Inhibition of human GGT K562S mutant expressed in baculovirus infected High Five cells assessed as residual activity up to 1 mM using gamma-Glu-PNA as substrate after 5 mins by spectrophotometric method relative to control; conditions: BTI-TN-5B1-4
Sequence of Glutathione hydrolase 1 proenzyme (Homo sapiens), P19440 [K562S] (P19440 whole entry K562S, the tested form may be a part): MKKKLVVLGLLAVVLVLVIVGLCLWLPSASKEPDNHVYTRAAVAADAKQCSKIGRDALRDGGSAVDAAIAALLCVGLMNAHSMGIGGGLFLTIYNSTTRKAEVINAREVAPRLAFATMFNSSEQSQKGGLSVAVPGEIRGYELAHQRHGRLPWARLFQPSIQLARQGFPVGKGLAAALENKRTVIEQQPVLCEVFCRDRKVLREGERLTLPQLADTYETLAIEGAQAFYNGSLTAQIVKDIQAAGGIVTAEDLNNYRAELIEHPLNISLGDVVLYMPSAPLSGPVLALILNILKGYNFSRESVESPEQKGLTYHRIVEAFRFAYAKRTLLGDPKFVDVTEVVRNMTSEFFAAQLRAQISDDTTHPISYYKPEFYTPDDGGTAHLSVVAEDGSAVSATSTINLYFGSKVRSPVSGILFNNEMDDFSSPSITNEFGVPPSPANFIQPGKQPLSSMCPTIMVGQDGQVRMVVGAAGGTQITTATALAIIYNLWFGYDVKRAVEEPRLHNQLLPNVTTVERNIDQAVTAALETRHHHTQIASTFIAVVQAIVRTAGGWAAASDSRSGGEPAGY
Method in brief: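 Soluble N-terminal-truncated (Δ1–27) GGT was secreted by baculovirus-infected High Five cells (4 d, 27 °C) and purified from the medium on Con A and Q Sepharose. Activity was measured in 100 mM Tris-HCl pH 8.0 with 1 mM γ-Glu-PNA and 20 mM Gly-Gly at 37 °C, reading p-nitroaniline release continuously at 410 nm.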

[5] = Cytotoxicity against CHL cells assessed as number of cells with numerical aberrations at 825 ug/ml after 24 hrs by Giemsa staining-based microscopic analysis relative to control; assay type: toxicity, cell-based, Cricetulus griseus; conditions: chinese hamster
[6] = Hydrolytic stability of compound in D2O at pH 1 to 2 by 31P NMR spectroscopy; assay type: physicochemical; conditions: buffer
[7] = test system: Salmonella typhimurium; test: Genotoxicity in Salmonella typhimurium TA100 assessed as number of revertant colonies per plate at 20.6 ug/plate after 20 mins in absence of S9 fraction by Ames test (reference value: 123); assay type: toxicity, organism-based; conditions: salmonella enterica subsp. enterica serovar typhimurium
[8] = Cytotoxicity against CHL cells assessed as growth rate at 211 ug/ml after 24 hrs in absence of S9 fraction by MTT assay relative to control; assay type: toxicity, cell-based, Cricetulus griseus; conditions: chinese hamster, read-out: Activity
[9] = test system: Salmonella typhimurium; test: Genotoxicity in Salmonella typhimurium TA1535 assessed as number of revertant colonies per plate at 20.6 ug/plate after 20 mins in absence of S9 fraction by Ames test (reference value: 15); assay type: toxicity, organism-based; conditions: salmonella enterica subsp. enterica serovar typhimurium
[10] = Cytotoxicity against CHL cells assessed as growth rate at 33.8 ug/ml preincubated for 6 hrs followed by 18 hrs incubation in fresh medium in absence of S9 fraction by MTT assay relative to control; assay type: toxicity, cell-based, Cricetulus griseus; conditions: chinese hamster, read-out: Activity
[11] = Cytotoxicity against CHL cells assessed as structural aberrations at 825 ug/ml preincubated for 6 hrs followed by 18 hrs incubation in fresh medium in absence of S9 fraction by Giemsa-staining-based microscopic analysis; assay type: toxicity, cell-based, Cricetulus griseus; conditions: chinese hamster
[12] = test system: Escherichia coli; test: Genotoxicity in Escherichia coli WP2uvrA assessed as number of revertant colonies per plate at 61.7 ug/plate after 20 mins in presence of S9 fraction by Ames test (reference value: 26); assay type: toxicity; conditions: s9, 20 min
[13] = test system: Salmonella typhimurium; test: Genotoxicity in Salmonella typhimurium TA100 assessed as number of revertant colonies per plate at 20.6 ug/plate after 20 mins in presence of S9 fraction by Ames test (reference value: 142); assay type: toxicity, organism-based; conditions: salmonella enterica subsp. enterica serovar typhimurium
[14] = test system: Salmonella typhimurium; test: Genotoxicity in Salmonella typhimurium TA98 assessed as number of revertant colonies per plate at 20.6 ug/plate after 20 mins in absence of S9 fraction by Ames test (reference value: 21); assay type: toxicity, organism-based; conditions: salmonella enterica subsp. enterica serovar typhimurium
[15] = test system: Salmonella typhimurium; test: Genotoxicity in Salmonella typhimurium TA1537 assessed as number of revertant colonies per plate at 20.6 ug/plate after 20 mins in presence of S9 fraction by Ames test (reference value: 15); assay type: toxicity, organism-based; conditions: salmonella enterica subsp. enterica serovar typhimurium
[16] = Cytotoxicity against CHL cells assessed as number of cells with numerical aberrations at 1650 ug/ml preincubated for 6 hrs followed by 18 hrs incubation in fresh medium in absence of S9 fraction by Giemsa-staining-based microscopic analysis relative to control; assay type: toxicity, cell-based, Cricetulus griseus; conditions: chinese hamster
[17] = Cytotoxicity against CHL cells assessed as structural aberrations at 825 ug/ml preincubated for 6 hrs followed by 18 hrs incubation in fresh medium in presence of S9 fraction by Giemsa-staining-based microscopic analysis; assay type: toxicity, cell-based, Cricetulus griseus; conditions: chinese hamster
[18] = Cytotoxicity against CHL cells assessed as number of cells with numerical aberrations at 1650 ug/ml after 24 hrs by Giemsa staining-based microscopic analysis relative to control; assay type: toxicity, cell-based, Cricetulus griseus; conditions: chinese hamster
[19] = Cytotoxicity against CHL cells assessed as structural aberrations at 825 ug/ml after 24 hrs by Giemsa-staining-based microscopic analysis; assay type: toxicity, cell-based, Cricetulus griseus; conditions: chinese hamster
[20] = test system: Escherichia coli; test: Genotoxicity in Escherichia coli WP2uvrA assessed as number of revertant colonies per plate at 185 ug/plate after 20 mins in presence of S9 fraction by Ames test (reference value: 26); assay type: toxicity; conditions: s9, 20 min
[21] = test system: Salmonella typhimurium; test: Genotoxicity in Salmonella typhimurium TA1535 assessed as number of revertant colonies per plate at 20.6 ug/plate after 20 mins in presence of S9 fraction by Ames test (reference value: 13); assay type: toxicity, organism-based; conditions: salmonella enterica subsp. enterica serovar typhimurium
[22] = Cytotoxicity against CHL cells assessed as growth rate at 5.41 ug/ml preincubated for 6 hrs followed by 18 hrs incubation in fresh medium in presence of S9 fraction by MTT assay relative to control; assay type: toxicity, cell-based, Cricetulus griseus; conditions: chinese hamster, read-out: Activity
[23] = Cytotoxicity against CHL cells assessed as number of cells with numerical aberrations at 1650 ug/ml preincubated for 6 hrs followed by 18 hrs incubation in fresh medium in presence of S9 fraction by Giemsa staining-based microscopic analysis relative to control; assay type: toxicity, cell-based, Cricetulus griseus; conditions: chinese hamster
[24] = test system: Salmonella typhimurium; test: Genotoxicity in Salmonella typhimurium TA98 assessed as number of revertant colonies per plate at 185 ug/plate after 20 mins in absence of S9 fraction by Ames test (reference value: 21); assay type: toxicity, organism-based; conditions: salmonella enterica subsp. enterica serovar typhimurium
[25] = Cytotoxicity against CHL cells assessed as growth rate at 84.5 ug/ml preincubated for 6 hrs followed by 18 hrs incubation in fresh medium in presence of S9 fraction by MTT assay relative to control; assay type: toxicity, cell-based, Cricetulus griseus; conditions: chinese hamster, read-out: Activity
[26] = test system: Salmonella typhimurium; test: Genotoxicity in Salmonella typhimurium TA100 assessed as number of revertant colonies per plate at 556 ug/plate after 20 mins in absence of S9 fraction by Ames test (reference value: 123); assay type: toxicity, organism-based; conditions: salmonella enterica subsp. enterica serovar typhimurium
[27] = test system: Salmonella typhimurium; test: Genotoxicity in Salmonella typhimurium TA98 assessed as number of revertant colonies per plate at […] ug/plate after 20 mins in presence of S9 fraction by Ames test (reference value: 26); assay type: toxicity, organism-based; conditions: salmonella enterica subsp. enterica serovar typhimurium
[28] = test system: Escherichia coli; test: Genotoxicity in Escherichia coli WP2uvrA assessed as number of revertant colonies per plate at 5000 ug/plate after 20 mins in presence of S9 fraction by Ames test (reference value: 26); assay type: toxicity; conditions: s9, 20 min
[29] = Hydrolytic stability of compound in D2O at pH >8.5 by 31P NMR spectroscopy; assay type: physicochemical
[30] = test system: Escherichia coli; test: Genotoxicity in Escherichia coli WP2uvrA assessed as number of revertant colonies per plate at 20.6 ug/plate after 20 mins in absence of S9 fraction by Ames test (reference value: 24); assay type: toxicity; conditions: s9, 20 min

## COP(=O)(CCC(N)C(=O)O)Oc1cccc(CC(=O)O)c1 (stereo not given)
[1]
  viability at 24 h, 1320 ug/ml: 92.6%
[2]
  Activity: 17
[3]
  Activity: Non-Toxic
[4]
  Activity: > 80%
[5]
  Activity: 0%
[6]
  Stability: Stable
[7]
  Activity: 120
[8]
  viability at 24 h, 211 ug/ml: 98.2%
[9]
  Activity: 15
[10]
  viability at 18 h, 33.8 ug/ml: 103%
[11]
  Activity: 3%
[12]
  Activity: 28
[13]
  Activity: 139
[14]
  Activity: 21
[15]
  Activity: 17
[16]
  Activity: 0%
[17]
  Activity: 1%
[18]
  Activity: 0%
[19]
  Activity: 0%
[20]
  Activity: 28
[21]
  Activity: 11
[22]
  viability at 18 h, 5.41 ug/ml: 102%
[23]
  Activity: 0%
[24]
  Activity: 24
[25]
  viability at 18 h, 84.5 ug/ml: 100%
[26]
  Activity: 118
[27]
  Activity: 25
[28]
  Activity: 34
[29]
  Stability: Unstable
[30]
  Activity: 26
